High-throughput results (PubChem BioAssay)
In the library only some 2.6% were active in any assay of this set; here they are far more common.
TAAR1 ag: human TAAR1 agonists, primary screen, Fluo-8 calcium fluorescence, CHO RD-HGA16 cells. Trace amine-associated receptor 1 (Homo sapiens), Q96RJ0. vehicle wells 0%, saturating PEA agonist 100%. activation, % at 3 µM. hit rate 0.99% among 360,000;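 active = activation above the mean activation of all test compounds in the run plus 3 SD, cut at about 38% in these data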
Target sequence (Q96RJ0 whole entry, looked up): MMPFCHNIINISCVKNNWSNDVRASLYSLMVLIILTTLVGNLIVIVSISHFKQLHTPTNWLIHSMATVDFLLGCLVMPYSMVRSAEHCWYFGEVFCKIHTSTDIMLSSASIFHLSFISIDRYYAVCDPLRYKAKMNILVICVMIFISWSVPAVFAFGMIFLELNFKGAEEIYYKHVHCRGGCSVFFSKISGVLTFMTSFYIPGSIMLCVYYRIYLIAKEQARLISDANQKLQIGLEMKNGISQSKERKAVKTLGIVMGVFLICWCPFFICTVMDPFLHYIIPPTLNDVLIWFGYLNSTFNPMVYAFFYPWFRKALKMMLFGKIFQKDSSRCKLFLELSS
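Test system: RD-HGA16 (CHO) cells co-expressing Gα16 and hTAAR1 / Benchmarks: DMSO vehicle as 0%, PEA at EC100 as 100% / Repeats: no replicates (n 1) / Measure: % activation from peak over basal fluorescence ratio, DMSO-to-PEA scaled / Timing: 17-24 h plating, Fluo-8 75 min 37 °C, 30 min RT / Technique: kinetic Fluo-8 calcium fluorescence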
TAAR1 antag: human TAAR1 antagonists, primary screen, Fluo-8 calcium fluorescence, CHO RD-HGA16 cells; antagonist; inhibition, % at 3 µM; hit rate 1.5% among 360,000;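 active = inhibition above a per-plate cutoff, the mean inhibition of test compounds on that plate plus 3 SD, cut at about 49% in these data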
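Test system: RD-HGA16 CHO cells with stable hTAAR1 and Gα16 / Probe or stimulus: EC80 β-phenethylamine stimulus / Times: seeding 17-24 h prior, 75-min 37 °C, 30-min RT dye loading / Detection: Fluo-8 calcium-sensitive fluorescence / Read-out basis: % inhibition scaled between DMSO and EC80 PEA controls / Repeats: singlicate, one well per test compound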
Platelet DG rel: inhibitors of platelet dense granule secretion, primary screen, cell-based, MLPCN, human platelets; AID 1663, 2009; human platelet-rich plasma, SFLLRN dense granule ATP release, luminescence; inhibition, %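 (compounds screened at 7.5 µM in platelet-rich plasma)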; hit rate 0.22% among 300,000;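 active = mean replicate score, as percent of positive control, at or above 50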
VLA-4 inh: inhibition in human VLA-4 binding assay, primary screen, VLA-4 allosteric modulator project, MLPCN library, flow cytometry, VLA-4 expressing cells | Integrin alpha-4 (Homo sapiens), P13612 | ligand binding flow cytometry | inhibition, % (about 7 µM as worked out from the volumes in the protocol) | hit rate 0.2% among 330,000 | AID 2557, 2010; in the data active = inhibition above about 50%
Rce1 inh: yeast Rce1p protease inhibitors, primary screen, biochemical, fluorescence, cell-free homogeneous; CAAX prenyl protease 2 (Saccharomyces cerevisiae (strain ATCC 204508 / S288c)), Q03530; yeast membranes, quenched prenylated peptide cleavage fluorescence; calls only; hit rate 0.27% among 290,000;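 active = fall in fluorescence gain of 50% or more versus controls, with final raw signal at or below 3038400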
Target sequence (Q03530 whole entry, looked up): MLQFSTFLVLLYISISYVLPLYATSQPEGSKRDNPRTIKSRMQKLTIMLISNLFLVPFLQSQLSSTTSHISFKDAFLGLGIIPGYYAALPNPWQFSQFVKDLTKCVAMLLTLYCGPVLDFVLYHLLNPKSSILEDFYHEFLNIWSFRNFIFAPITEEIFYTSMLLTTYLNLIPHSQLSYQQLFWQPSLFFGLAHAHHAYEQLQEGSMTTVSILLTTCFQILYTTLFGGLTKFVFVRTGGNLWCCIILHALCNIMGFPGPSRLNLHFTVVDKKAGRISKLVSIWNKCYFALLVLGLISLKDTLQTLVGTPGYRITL
TAAR1 nonsel count: nonselective antagonists in TAAR1 counter-screen cells, counter-screen for hTAAR1 antagonist project, cell-based, fluorescence, calcium. shares compounds with TAAR1 antag. hit rate 77% among 2,400. inhibition, % at 3 µM. counterscreen cell line, antagonist mode; in the data active = inhibition above about 22%;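 also: CHO-Ga16 host cells stimulated with ATP at an EC80 level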
TAAR1 antag conf: human TAAR1 antagonists, retest of hits, confirmation, cell-based, fluorescence | shares compounds with TAAR1 antag | TAAR1-expressing cells, fluorescence antagonist read-out | inhibition, % at 3 µM | hit rate 40% among 2,400 | AID 651785, 2012; in the data active = inhibition above about 49%;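 also: CHO-Ga16 host cells challenged with agonist PEA near its EC80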
Ga16 ag counter: calcium activation in Ga16-expressing cells, counter-screen for TAAR1 antagonist project, cell-based, fluorescence. shares compounds with TAAR1 antag. agonist counterscreen. hit rate 18% among 2,400. activation, % at 3 µM; in the data active = activation above about 12%
TAAR1 ag count: TAAR1 activation by candidate antagonists – cell-based, fluorescence, counter-screen for TAAR1 antagonist project | AID 651955, 2012 | activation, % at 3 µM | hTAAR1 cell line, agonist mode | hit rate 2% among 2,400 | shares compounds with TAAR1 antag; in the data active = activation above about 37%;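 also: CHO cells stably expressing TAAR1 with calcium dye readout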
A number is an active result; i = inactive; nt = no result shown.

SMILES | TAAR1 ag | TAAR1 antag | Platelet DG rel | VLA-4 inh | Rce1 inh | TAAR1 nonsel count | TAAR1 antag conf | Ga16 ag counter | TAAR1 ag count
Cc1ccc(Nc2nc(NCc3cccs3)nc3ccsc23)c(C)c1 | i | 76 | nt | nt | nt | 57 | 66 | 18 | i
COc1ccc(/C=C2/SC(=S)N(CCC(=O)Nc3cccnc3)C2=O)cc1OC | i | i | nt | nt | nt | nt | nt | nt | nt
Cc1nc2ccccc2c2oc(C(=O)N3CCc4ccccc4C3)cc12 | i | 58 | i | i | i | 26 | 49 | 15 | i
COc1ccc(/C=N/NC(=O)c2nc(-c3ccccc3)cc(-c3ccccc3)n2)cc1OC | i | 51 | i | i | i | 26 | i | i | i
Cc1ccc(CN2CCNC(=O)C2CC(=O)NCCCn2nnc3ccccc32)cc1 (stereo not drawn) | i | i | nt | nt | nt | nt | nt | nt | nt
O=C(Oc1ccc(/C=N/NC(=O)c2ccccc2O)cc1)c1ccccc1 | i | 74.1 | i | i | i | 37.7 | 68.4 | i | i
CCCCCc1ccc(C2=NNC(=O)CC2)cc1 | i | i | i | i | i | nt | nt | nt | nt
O=C(NCc1ccc2c(c1)OCO2)C1CCC(CNS(=O)(=O)c2ccc(Cl)cc2)CC1 (stereo not drawn) | i | 49 | i | i | i | i | i | i | i
Cc1ccc(C(C(=O)NCc2ccccc2)N(Cc2ccco2)C(=O)c2snc(C(N)=O)c2N)o1 (stereo not drawn) | i | 71 | i | i | i | 30 | 56 | i | i
CCc1ccc(C(C(=O)NCc2ccc(OC)cc2)N(CCOC)C(=O)Cc2cccs2)cc1 (stereo not drawn) | i | 73 | i | i | i | 29 | 53 | i | i
CC(OC(=O)c1nn(C)c(=O)c2ccccc12)C(=O)Nc1ccc(S(N)(=O)=O)cc1 (stereo not drawn) | i | i | i | i | i | nt | nt | nt | nt
Cc1cc(/C=N\NC(=O)CC(=O)NC2CCCCC2)c(C)n1-c1ccc(Cl)c(Cl)c1 | i | 56 | i | i | i | i | 71 | i | i
CCOC(=O)Cc1csc(/N=C/c2c(O)n(-c3ccccc3C(F)(F)F)c(=O)c3ccccc23)n1 | i | 75 | i | i | i | 34 | 56 | i | i
Cc1nn(-c2ccccc2)c(C)c1NC(=O)COC(=O)c1ccc(Cl)c(N)c1 | i | 72 | i | i | nt | 30 | 50 | 12 | i
Cn1nc(C(C)(C)C)cc1C(=O)N1CCCCC1c1cc(C(=O)Nc2ccccc2)no1 (stereo not drawn) | i | i | nt | nt | nt | nt | nt | nt | nt
CN(c1cccc(NC(=O)c2ccc(C(C)(C)C)cc2)c1)S(C)(=O)=O | i | i | i | i | i | nt | nt | nt | nt
O=C(Nc1ccc(NS(=O)(=O)c2ccccc2)c(Cl)c1)c1ccccc1 | i | i | nt | nt | nt | nt | nt | nt | nt
COC(=O)C1=C(C)N(Cc2ccccc2C(F)(F)F)C(=NCc2ccccc2)NC1c1cccc(F)c1 (stereo not drawn) | i | i | nt | nt | nt | nt | nt | nt | nt
CCc1cc2cc(C)c(C)cc2nc1SCC(=O)Nc1cc(C)on1 | i | i | i | i | i | nt | nt | nt | nt
O=C(/C=C/c1ccc(F)cc1)N1CCc2ccccc2C1 | i | i | nt | i | nt | nt | nt | nt | nt
Cc1nn2c(C)c(C(=O)Nc3ccccc3)cnc2c1C#N | i | 53 | i | i | i | i | i | i | i
CCC(=O)Nc1cccc(-c2cn3ccccc3n2)c1 | i | i | i | i | i | nt | nt | nt | nt
O=C(CN(C1CCCCC1)S(=O)(=O)c1ccccc1)N1CCCC1 | i | i | i | i | i | nt | nt | nt | nt
COc1ccc(C(=O)NNC(=O)c2ccc(F)c(S(=O)(=O)N3CCOCC3)c2)cc1 | i | i | nt | i | nt | nt | nt | nt | nt
COc1ccc(NC(=O)CSc2nnc(CNC(=O)c3cccs3)o2)c(OC)c1 | i | i | i | i | i | nt | nt | nt | nt
SMILES | TAAR1 ag | TAAR1 antag | Platelet DG rel | VLA-4 inh | Rce1 inh | TAAR1 nonsel count | TAAR1 antag conf | Ga16 ag counter | TAAR1 ag count
CCC(C)(C(=O)Nc1ccc(OC)cc1)N(C)C(=O)Cn1nnnc1N (stereo not drawn) | i | i | i | i | i | nt | nt | nt | nt
CCCC(C(=O)NC1CCCC1)N(C(=O)c1snc(C(N)=O)c1N)c1ccc(F)cc1 (stereo not drawn) | i | i | i | nt | i | nt | nt | nt | nt
CCCn1c(NC(=O)c2ccc(Cl)c(S(=O)(=O)N3CCCC3)c2)nc2ccccc21 | i | 57 | i | i | i | 38 | i | i | i
Cc1ccc(Cl)cc1N1CCN(C(=O)CSc2nnc3n2C(C)(C)Cc2ccccc2-3)CC1 | i | 60 | i | i | i | 44 | i | i | i
Cc1cc(=O)oc2cc(OCC(=O)NC3(C#N)CCCCC3)ccc12 | i | i | nt | nt | nt | nt | nt | nt | nt
CC1CCCN(C(=O)COC(=O)C2CCN(S(=O)(=O)c3ccc4c(c3)OCCO4)CC2)C1 (stereo not drawn) | i | i | i | i | i | nt | nt | nt | nt
Cc1cccc(S(=O)(=O)NC(=O)C2(C)CCN2C(=O)c2sccc2C)c1 (stereo not drawn) | i | i | nt | nt | nt | nt | nt | nt | nt
CC1CC(NC(=O)c2c(O)nc3sccn3c2=O)CC(C)(C)C1 (stereo not drawn) | i | i | i | i | i | nt | nt | nt | nt
COc1cccc(NC(=O)CN(C)C(=O)c2cc(-c3cccc(Br)c3)nc3ccccc23)c1 | i | 79 | i | i | i | 39 | i | i | i
O=S1(=O)c2ccc(Br)cc2OCCC2CCCCN21 (stereo not drawn) | i | i | nt | nt | nt | nt | nt | nt | nt
C[C@@H](NC(=O)c1nc[nH]c1C(=O)NCC(=O)OCc1ccccc1)c1ccccc1 | i | 68 | i | i | i | 32 | 55 | i | i
Cc1ccc(O)c(C2=Nc3ccccc3N=C(c3cccc([N+](=O)[O-])c3)C2)c1 | i | i | i | i | i | nt | nt | nt | nt
COc1ccc(O)c(/C=N/NC(=S)NCCc2ccccc2)c1 | i | 54 | i | i | i | 27 | 57 | 15 | 44
COc1ccc(-n2nc(C(=O)NCC(=O)Nc3cc(OC)c(OC)c(OC)c3)c3ccccc3c2=O)cc1OC | i | 64 | i | i | i | 29 | 51 | i | i
Cc1cc(C)n(-c2ccc(C(=O)OCC(=O)NC(c3ccccc3)c3ccccc3)cc2)n1 | i | 66 | i | i | i | 27 | 52 | i | i
